Test results published in ChEMBL document CHEMBL1154862, “Synthesis of potent BACE-1 inhibitors incorporating a hydroxyethylene isostere as central core” (Eur J Med Chem, 2010).

What was measured:
Beta-secretase 1 [1] = molecular target: T1, Beta-secretase 1 (Homo sapiens, UniProt P56817); test: Inhibition of BACE1 after 30 mins by homogeneous time resolved fluorescence assay
Beta-secretase 1 [2] = molecular target: T1, Beta-secretase 1; test: Inhibition of human BACE1 in HEK293 cells stably co-transfected with mutant APP(swAPP751) assessed as Amyloid beta 1-40 level after 24 hrs by ELISA; format: cell-based
How it was run: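 HEK-293 cells stably expressing Swedish mutant APP (swAPP751), grown in DMEM with 10% FCS, penicillin/streptomycin and 200 µg/mL hygromycin at 37 °C, 5% CO2. Seeded 2 × 10^4 cells/well, settled overnight, washed once with fresh medium, then inhibitor added (DMSO at most 1% final). Medium collected after 24 h; secreted Aβ1–40 measured by ELISA.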

Cathepsin D = Cathepsin D (Homo sapiens, UniProt P07339); test: Inhibition of human liver cathepsin D after 20 mins by homogeneous time resolved fluorescence assay
Sequence of Cathepsin D (P07339 65-162 limits assumed): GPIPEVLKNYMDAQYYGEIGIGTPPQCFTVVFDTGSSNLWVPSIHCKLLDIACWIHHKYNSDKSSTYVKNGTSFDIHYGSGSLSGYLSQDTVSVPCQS
Sequence of Cathepsin D (P07339 169-412 limits assumed): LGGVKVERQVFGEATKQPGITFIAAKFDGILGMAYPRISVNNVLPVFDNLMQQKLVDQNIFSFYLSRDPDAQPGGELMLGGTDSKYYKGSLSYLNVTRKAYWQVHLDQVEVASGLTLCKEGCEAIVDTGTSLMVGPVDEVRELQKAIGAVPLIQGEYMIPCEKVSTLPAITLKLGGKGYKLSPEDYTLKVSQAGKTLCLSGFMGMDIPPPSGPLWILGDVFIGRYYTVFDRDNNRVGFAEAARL

T1 sequence (P56817 whole entry): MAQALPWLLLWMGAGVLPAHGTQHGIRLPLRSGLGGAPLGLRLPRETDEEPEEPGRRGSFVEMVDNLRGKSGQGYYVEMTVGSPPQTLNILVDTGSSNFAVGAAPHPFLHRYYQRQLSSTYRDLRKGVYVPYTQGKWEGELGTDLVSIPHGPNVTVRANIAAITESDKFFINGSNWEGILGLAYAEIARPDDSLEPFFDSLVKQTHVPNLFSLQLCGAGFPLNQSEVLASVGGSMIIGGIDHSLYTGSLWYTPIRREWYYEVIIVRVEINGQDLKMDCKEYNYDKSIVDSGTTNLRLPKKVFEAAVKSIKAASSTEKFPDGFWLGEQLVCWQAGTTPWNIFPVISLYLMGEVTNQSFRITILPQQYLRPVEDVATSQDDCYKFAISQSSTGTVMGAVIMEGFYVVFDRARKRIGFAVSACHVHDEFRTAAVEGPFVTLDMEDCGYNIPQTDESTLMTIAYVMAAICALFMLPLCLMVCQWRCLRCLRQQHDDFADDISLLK

With `CC(C)[C@H](NC(=O)[C@H](C)C[C@H](O)[C@H](COCc1ccccc1)NC(=O)c1cc(C(=O)N[C@H](C)c2ccccc2)cc(N(C)S(C)(=O)=O)c1)C(=O)NCc1ccccc1` the IC50 (Beta-secretase 1 [1]) was 3.6 nM, the IC50 (Beta-secretase 1 [2]) was 1000 nM and the IC50 (Cathepsin D) was 41 nM.

`CC(C)[C@H](NC(=O)[C@H](C)C[C@H](O)[C@H](COCc1cc(F)cc(F)c1)NC(=O)c1cc(C(=O)N[C@H](C)c2ccccc2)cc(N(C)S(C)(=O)=O)c1)C(=O)NCc1ccccc1` was tested, and the IC50 (Beta-secretase 1 [2]) was 4500 nM and the IC50 (Cathepsin D) was 210 nM.

`CC(C)[C@H](NC(=O)[C@H](C)C[C@H](O)[C@H](COc1cc(F)cc(F)c1)NC(=O)c1cc(C(=O)N[C@H](C)c2ccccc2)cc(N(C)S(C)(=O)=O)c1)C(=O)NCc1ccccc1` was tested, and the IC50 (Beta-secretase 1 [1]) was 3.1 nM, the IC50 (Beta-secretase 1 [2]) was 160 nM and the IC50 (Cathepsin D) was 59 nM.

Compound `CC(C)[C@H](NC(=O)[C@@H](C)C[C@H](O)[C@H](COc1cc(F)cc(F)c1)NC(=O)c1cc(C(=O)N[C@H](C)c2ccccc2)cc(N(C)S(C)(=O)=O)c1)C(=O)NCc1ccccc1` has an IC50 (Beta-secretase 1 [1]) of 10 nM, an IC50 (Beta-secretase 1 [2]) of 340 nM and an IC50 (Cathepsin D) of 120 nM.

Compound `CSCC[C@H](NC(=O)[C@@H](NC(=O)OC(C)(C)C)C(C)C)C(=O)N[C@@H](COCc1cc(F)cc(F)c1)[C@@H](O)C[C@@H](C)C(=O)N[C@H](C(=O)NCc1ccccc1)C(C)C` has an IC50 (Beta-secretase 1 [1]) of 10000 nM and an IC50 (Cathepsin D) of 0.63 nM.

For `CNC(=O)c1cc(C(=O)N[C@@H](COCc2cc(F)cc(F)c2)[C@@H](O)C[C@@H](C)C(=O)N[C@H](C(=O)NCc2ccccc2)C(C)C)cc(N(C)S(C)(=O)=O)c1`, the IC50 (Beta-secretase 1 [1]) was 1260 nM and the IC50 (Cathepsin D) was greater than 5000 nM.

In the case of `C[C@H](C[C@H](O)[C@H](COCc1cc(F)cc(F)c1)NC(=O)c1cc(C(=O)N[C@H](C)c2ccccc2)cc(N(C)S(C)(=O)=O)c1)C(=O)NC1CC1`, the IC50 (Beta-secretase 1 [1]) is reported as greater than 10000 nM and the IC50 (Cathepsin D) is reported as greater than 5000 nM.
